This note sets out measurements from ChEMBL document CHEMBL1128451, “Synthesis and anti-DNA viral activities in vitro of certain 2,4-disubstituted-7-(2-deoxy-2-fluoro-beta-D-arabinofuranosyl)pyrrolo[2,3-d d pyrimidine nucleosides” (J Med Chem, 1995).

The nature of data set [1]: Anti viral activity against 2.2.15 cells (concentration required to reduce the log phase cell growth by 50%). Format: cell-based. The settings on record: human, 2.2.15 cells (HepG2-derived); read-out: TC50 (the source's name). The method in brief: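 Growing 2.2.15/HepG2 cells at 1.7×10^4/well, subconfluent on collagen-coated plates, given compound dilutions in quadruplicate. Drug medium refreshed every second day. Proliferation read on days 0, 4, 8 and 12; TC50 is the concentration giving 50% inhibition of proliferation after 12 days' exposure. Mean of three or more experiments.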

In data set [2] the test system is HepG2. Nature of the data set: Ability to inhibit the episomal HBV-DNA in 2.2.15 cells. The note with it: Homo sapiens. Format: functional, cell-based.
In data set [3] the test system is MRC5. Briefly: Anti HCMV (human cytomegalovirus) activity in MRC-5 cells infected with […] strain of HCMV (plaque reduction assay). Format: functional, cell-based.
Data set [4] can be described thus: Visual cytotoxicity of stationary MRC-5 cells, median toxic concentration is evaluated by anti HCMV plaque reduction assay performed in MRC-5 cells using the AD169 strain of HCMV. It counts as cell-based, MRC5. The settings on record: human, read-out: TC50 (the source's name). The method in brief:
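Stationary uninfected MRC-5 cells scored visually for cytotoxicity from 0 (none at 20-fold magnification) to 4 (cell sheet nearly destroyed); median toxic concentration reported.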

Data set [5] has as its system Vero. Nature of the data set: Ability to inhibit the Cytopathic effect of HSV-2 in vero cells. Format: functional, cell-based. The note with it: Chlorocebus sabaeus.
The test system of data set [6] is Vero. Nature of the data set: Ability to inhibit the Cytopathic effect of HSV-1 in vero cells. Format: functional, cell-based. The note with it: Chlorocebus sabaeus.
Data set [7] has as its system MRC5. Briefly: Plaque reduction performed using the DHPG- resistant D16 strain of HCMV in MRC-5 cell line. The settings on record: Homo sapiens. Format: functional, cell-based. The essentials: (§1)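 Plaque reduction in MRC-5 cells, grown in MEM(E) with 10% FBS and passaged 1:2, infected with the DHPG-resistant D16 HCMV strain, a viral polymerase mutant. IC50 is the concentration reducing plaques by 50%, derived from a regression line of inhibition versus log concentration. Ganciclovir served as the positive control.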

Data set [8] is described as follows: Visual cytotoxicity of […], median toxic concentration is evaluated by plaque reduction assay performed in HFF Cell line Hs 68. It counts as cell-based. The note with it: human.
A short description of data set [9]: Visual cytotoxicity of stationary MRC-5 cells, median toxic concentration is evaluated by plaque reduction assay performed in DHPG- resistant D16 strain of HCMV. It counts as cell-based, MRC5. The note with it: human, read-out: TC50 (the source's name). The essentials: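 Uninfected stationary MRC-5 cells were scored by eye for cytotoxicity, from 0 (none visible at 20-fold magnification) to 4 (cell sheet nearly destroyed). The value is the median toxic concentration.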

Data set [10] has as its system HFF. Briefly: Plaque reduction and cytotoxicity performed in HFF cell line Hs 68. The settings on record: Homo sapiens. It counts as functional, cell-based.
A short description of data set [11]: Anti viral activity against Vero cells (concentration required to reduce the log phase cell growth by 50%). It counts as cell-based. The settings on record: chlorocebus sabaeus, read-out: TC50 (the source's name). The method in brief:
(§2)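 Log-phase Vero cells, 5000 cells per assay, exposed to compound for 4 days in quadruplicate. Growth measured by tetrazolium-based (CellTiter 96 aqueous) proliferation read-out; averaged data used to calculate TC50, the concentration reducing cell growth by 50%.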

A short description of data set [12]: Anti viral activity against MRC-5 cells (concentration required to reduce the log phase cell growth by 50%). The settings on record: human, read-out: TC50 (the source's name). Format: cell-based, MRC5. The method in brief:
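Growing MRC-5 cells; growth inhibition measured with the CellTiter 96 aqueous proliferation assay. TC50 is the concentration reducing log-phase cell growth by 50%.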

The nature of data set [13]: Visual cytotoxicity of stationary HFF Cell line Hs68, median toxic concentration is evaluated by anti HCMV plaque reduction assay performed in HFF Cell line Hs 68. It counts as cell-based. The settings on record: human, read-out: TC50 (the source's name). The method in brief:
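Stationary uninfected HFF Hs68 cells scored visually for cytotoxicity from 0 (none at 20-fold magnification) to 4 (cell sheet nearly destroyed); median toxic concentration reported.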

Data set [14] is described as follows: Visual cytotoxicity of […], median toxic concentration is evaluated by anti HCMV plaque reduction assay performed in HFF Cell line Hs 68. Format: cell-based. The settings on record: human, read-out: TC50 (the source's name).
Data set [15] in a line: Anti viral activity against vero cells (concentration required to reduce the log phase cell growth by 50%). Format: cell-based. The note with it: chlorocebus sabaeus, read-out: TC50 (the source's name). The method in brief: as §2
In data set [16] the test system is HFF. Nature of the data set: Anti HCMV(human cytomegalovirus) activity in HFF cell line Hs 68 infected with […] strain of HCMV(plaque reduction assay). Format: functional, cell-based. The essentials: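 HCMV AD169 plaque reduction in diploid human foreskin fibroblast line Hs68, grown in MEM(E) with 10% FBS and passaged 1:2. IC50 is the concentration cutting plaque number by 50%, calculated by linear regression of inhibition against log drug concentration. Values are averages of three or more experiments. Ganciclovir was the positive control.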

For data set [17], the system named is HFF. Briefly: Anti HCMV(human cytomegalovirus) activity in MRC-5 cells infected with DHPG-resistant D16 strain of HCMV(plaque reduction assay). Format: functional, cell-based. The essentials: as §1

In brackets after ≈: the same amount, converted by molar mass. Where only a bound is given, the exact number is not on record here.

For `Nc1nc(N)c2ccn(C3OC(CO)CC3F)c2n1` (stereo unspecified), the GI50 in [1] came to 149 µg/mL (≈ 558 µM). Further, the IC50 was over 30 µg/mL in data set [2], over 100 µg/mL in data set [3], over 100 µg/mL in data set [5] and over 100 µg/mL in [6]. In [4], the CC50 was over 100 µg/mL.
`Nc1nc(Cl)c2ccn([C@@H]3O[C@H](CO)[C@@H](O)[C@@H]3F)c2n1`: in [3], the IC50 was over 100 µg/mL. Also, the CC50 in [4] is 32 µg/mL (≈ 106 µM).
`NC1=NC(=S)C2C=CN([C@@H]3O[C@H](CO)[C@@H](O)[C@@H]3F)C2=N1` (stereo partly specified): the IC50 in [3] was over 50 µg/mL. For the same compound, the CC50 in [4] is over 50 µg/mL.
In the case of `COc1nc(N)nc2c1ccn2[C@@H]1O[C@H](CO)[C@@H](O)[C@@H]1F`, the IC50 in [3] was over 100 µg/mL. The CC50 in data set [4] was over 100 µg/mL.
`Nc1nc(N)c2ccn([C@@H]3O[C@H](CO)[C@@H](O)[C@@H]3F)c2n1`: the GI50 turned out to be 630 µg/mL (≈ 2220 µM) in data set [1] and 11.4 µg/mL (≈ 40.2 µM) in [12]. For the same compound, the IC50 in data set [2] turned out to be 0.7 µg/mL (≈ 2.47 µM); in [3] it was 3.7 µg/mL (≈ 13.1 µM); in data set [7], 11 µg/mL (≈ 38.8 µM); in [5], 6.3 µg/mL (≈ 22.2 µM); in data set [10], 3.4 µg/mL (≈ 12 µM); in data set [6], 4.1 µg/mL (≈ 14.5 µM). In addition, the CC50 in data set [8] is over 1000 µg/mL; in [4] it was over 100 µg/mL; in data set [9], over 100 µg/mL; in [11], 53 µg/mL (≈ 187 µM).
On to `NSc1nc(N)nc2c1ccn2[C@@H]1O[C@H](CO)[C@@H](O)[C@@H]1F`, for which, in data set [3], the IC50 is over 100 µg/mL. Further, the CC50 in [4] was over 100 µg/mL.
`Nc1ncc2ccn([C@@H]3O[C@H](CO)[C@@H](O)C3F)c2n1` (stereo partly specified): in data set [3], half-maximal inhibition (IC50) required 16 µg/mL (≈ 59.6 µM). Also, the CC50 in data set [4] is over 100 µg/mL.
The compound `Nc1nc([SeH])c2ccn([C@@H]3O[C@H](CO)[C@@H](O)[C@@H]3F)c2n1` came in with an IC50 in [3] of 10 µg/mL (≈ 28.8 µM). Also, in data set [4], the CC50 was 178 µg/mL (≈ 513 µM).
In the case of `Nc1nc2c(ccn2[C@@H]2O[C@H](CO)[C@@H](O)[C@@H]2F)c(=O)[nH]1`, the GI50 in [1] is over 100 µg/mL. Also, the values for the concentration for half-maximal inhibition (IC50) in data set [2] and in data set [3] were 60 µg/mL (≈ 211 µM) and 51 µg/mL (≈ 179 µM), respectively. Besides, the CC50 in [4] was over 100 µg/mL.
Regarding `Nc1ncc2c(n1)N([C@@H]1O[C@H](CO)[C@@H](O)[C@@H]1F)CC2`, in data set [3], the IC50 was over 100 µg/mL. Also, in [4], the CC50 is 32 µg/mL (≈ 118 µM).
As to `Nc1nc2c(ncn2COC(CO)CO)c(=O)[nH]1` [GANCICLOVIR], the CC50 was over 1000 µg/mL in data set [13], over 1000 µg/mL in data set [14], 270 µg/mL (≈ 1060 µM) in data set [15] and over 1000 µg/mL in data set [4]. The results for the IC50 in [3], in [16] and in data set [17] were 3.2 µg/mL (≈ 12.5 µM), 4.4 µg/mL (≈ 17.2 µM) and 52 µg/mL (≈ 204 µM), respectively. For the same compound, in [12], the GI50 is over 500 µg/mL.
With `Nc1ccn([C@H]2CC[C@@H](CO)O2)c(=O)n1` [ZALCITABINE], the GI50 in data set [1] was found to be 64 µg/mL (≈ 303 µM). The same compound gave an IC50 in [2] of 2.1 µg/mL (≈ 9.94 µM).
